Experimental data gathered from unrelated publications.

SMILES | target | test | conditions | measurement | value
Cc1cc([C@@H](C)Nc2ccccc2C(=O)O)c2nc(N3CCC(F)(F)CC3)c(C#N)c(=O)n2c1 | Tyrosine-protein kinase ABL1, phosphorylated (ABL1, Homo sapiens, UniProt P00519, T315I) | binding, competition with immobilised ligand | 10 µM | remaining binding | 100%
COc1cc(-c2cncc3c2CN(C)Cc2cc(N4CCNCC4)ccc2-3)cc(OC)c1OC | Tyrosine-protein kinase ABL1 (ABL1, Homo sapiens, UniProt P00519, H396P) | enzyme activity, inhibitor | 1 µM | remaining activity | 88%
O=C(O)CNc1cccc(CN(Cc2ccc(-n3cccn3)cc2)S(=O)(=O)c2cccnc2)n1 | Carbonic anhydrase 1 (CA1, Homo sapiens, UniProt P00915) | enzyme activity, inhibitor | 10 µM | inhibition | 0%
CCc1nn(C)c2nc(-c3ccc(C(=O)O)cc3)nc(NCc3ccc(F)cc3)c12 | cGMP-dependent 3',5'-cyclic phosphodiesterase (PDE2A, Homo sapiens, UniProt O00408) | enzyme activity, inhibitor, radiometric | 10 µM | inhibition | 35.7%
CC(C)OC(=O)CNc1cccc(CN(Cc2ccc(-n3cccn3)cc2)S(=O)(=O)c2cccnc2)n1 | Alpha-2A adrenergic receptor (ADRA2A, Homo sapiens, UniProt P08913) | ligand displacement, radioligand | 10 µM | inhibition | 4%
CNc1ncc2c(/C=C/C(=O)N3CCC(OC)CC3)nn(Cc3cccc(C(F)(F)F)c3)c2n1 | Dual specificity mitogen-activated protein kinase kinase 6 (MAP2K6, Homo sapiens, UniProt P52564, S207D/T211D) | enzyme activity, inhibitor, radiometric | 1 µM | remaining activity | 94%
O=C(COP(=O)(O)O)[C@@H](O)[C@H](O)[C@H](O)COP(=O)(O)O | Son of sevenless homolog 1 (SOS1, Homo sapiens, UniProt Q07889) | thermal stability | 5 mM, lysate | ΔTm | -6.2 °C
C=CC(=O)N1CCC(COCC(=O)N2CCN(c3nc(-c4cnc(N)nc4C(F)F)nc(N4CCOC[C@@H]4C)n3)CC2)CC1 | Mitogen-activated protein kinase kinase kinase 2 (MAP3K2, Homo sapiens, UniProt Q9Y2U5) | binding, competition with immobilised ligand | 1 µM | remaining binding | 97%
